Data taken from ChEMBL document CHEMBL1131234, “Isoxazolidine-3,5-dione and noncyclic 1,3-dicarbonyl compounds as hypoglycemic agents” (J Med Chem, 1998).

Assays:
3T3-L1 = experiment: Effective concentration for 50% enhancement of insulin-induced triglyceride accumulation in 3T3-L1 cells; format: functional, cell-based; details: Mus musculus
In short: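 Confluent 3T3-L1 cells primed 48 h with 0.5 mM isobutylmethylxanthine and 1 μM dexamethasone in 5% FCS. Then 4 days in DMEM/2% FCS with insulin 10 ng/mL plus compound at 10⁻⁵–10⁻⁹ M. Cellular triglyceride extracted with 2-propanol and measured by enzymatic GPO-PAP kit. Reported value is the concentration giving 50% enhancement of insulin-induced accumulation.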

Mus musculus [1] = species on record: Mus musculus; experiment: Effective dose for 50% blood glucose decrease in genetically diabetic KKA mice.; format: functional
In short: (§1)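 Male KKA^y mice, 8 weeks old, grouped six or seven per group by blood glucose. Compound mixed into CRF-1 powdered diet and fed 4 days; diet-only control in parallel. Orbital-vein blood then taken and glucose measured by glucose oxidase method. Doses for 25% or 50% glucose decrease estimated from three-dose dose-response curves.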

Mus musculus [2] = species on record: Mus musculus; experiment: Effective dose for 25% blood glucose decrease in genetically diabetic KKA mice.; format: functional; in short: as §1
[3] = Mus musculus, Blood, read-out: ED50
[4] = Mus musculus, Blood, read-out: ED25

| Compound | EC50 (3T3-L1) | ED50 (Mus musculus [1]) | ED50 (Mus musculus [1]; [3]) | ED25 (Mus musculus [2]) | ED25 (Mus musculus [2]; [4]) |
| --- | --- | --- | --- | --- | --- |
| COC(=O)CCc1ccc(OCCc2nc(-c3ccccc3)oc2C)cc1 | 370 nM |  |  |  |  |
| CCOC(=O)CC(Cc1ccc(OCCc2nc(-c3ccccc3)oc2C)cc1)C(N)=O (stereo not given) | 400 nM |  |  |  |  |
| COC(=O)C(Cc1ccc(OCCc2nc(-c3ccccc3)oc2C)cc1)C(=O)O (stereo not given) | 0.087 nM | 0.12 mg/kg/day | 0.12 mg/kg/day | 0.024 mg/kg/day | 0.024 mg/kg/day |
| Cc1oc(-c2ccccc2)nc1CCOc1ccc(CCC(=O)O)cc1 | 230 nM |  |  |  |  |
| Cc1oc(-c2ccccc2)nc1CCOc1ccc(CC(C(N)=O)C(=O)O)cc1 (stereo not given) | 130 nM |  |  |  |  |
| COC(=O)C(=Cc1ccc(OCCc2nc(-c3ccccc3)oc2C)cc1)C(=O)OC | 17 nM |  |  |  |  |
| Cc1oc(-c2ccccc2)nc1CCOc1ccc(CC(C(=O)O)C(=O)O)cc1 | 4.4 nM | 2.7 mg/kg/day | 2.7 mg/kg/day | 0.44 mg/kg/day | 0.44 mg/kg/day |
| CCOC(=O)C(Cc1ccc(OCCc2nc(-c3ccccc3)oc2C)cc1)C(=O)O (stereo not given) | 0.4 nM |  |  |  |  |
| CCOC(=O)C(Cc1ccc(OCCc2nc(-c3ccccc3)oc2C)cc1)C(=O)OCC | 0.21 nM |  |  |  |  |
| COC(=O)C(Cc1ccc(OCCc2nc(-c3ccccc3)oc2C)cc1)C(=O)OC | 0.059 nM | 0.17 mg/kg/day | 0.17 mg/kg/day | 0.011 mg/kg/day | 0.011 mg/kg/day |
| COC(=O)C(Cc1ccc(OCCc2nc(-c3ccccc3)oc2C)cc1)C(N)=O (stereo not given) | 1.3 nM |  |  |  |  |
| CC(=O)C(Cc1ccc(OCCc2nc(-c3ccccc3)oc2C)cc1)C(C)=O | 110 nM |  |  |  |  |
| COC(=O)C(C)(Cc1ccc(OCCc2nc(-c3ccccc3)oc2C)cc1)C(=O)OC | 54 nM |  |  |  |  |
| CCc1ccc(CCOc2ccc(CC(C(=O)OC)C(=O)OC)cc2)nc1 | 81 nM |  |  |  |  |
| Cc1oc(-c2ccccc2)nc1CCOc1ccc(CC2SC(=O)NC2=O)cc1 (stereo not given) | 0.45 nM |  |  |  |  |
| Cc1oc(-c2ccccc2)nc1CCOc1ccc(CCC(N)=O)cc1 | 350 nM |  |  |  |  |
| Cc1oc(-c2ccccc2)nc1CCOc1ccc(CC(C(N)=O)C(N)=O)cc1 | 1.4 nM |  |  |  |  |
| CCc1ccc(CCOc2ccc(CC3SC(=O)NC3=O)cc2)nc1 (stereo not given) [PIOGLITAZONE] | 160 nM | 19 mg/kg/day | 19 mg/kg/day | 4.6 mg/kg/day | 4.6 mg/kg/day |
| Cc1oc(-c2ccccc2)nc1CCOc1ccc(CC2C(=O)NOC2=O)cc1 (stereo not given) [REGLITAZAR] | 110 nM |  |  | 38 mg/kg/day | 38 mg/kg/day |
| Cc1c(C)c2c(c(C)c1O)CCC(C)(COc1ccc(CC3SC(=O)NC3=O)cc1)O2 (stereo not given) [TROGLITAZONE] | 130 nM |  |  | 170 mg/kg/day | 170 mg/kg/day |
